The test system of experiment [1] is Rattus norvegicus. Description: Antiinflammatory activity in albino rat assessed as inhibition of carrageenan-induced paw edema at 100 mg/kg, po administered 1 hr prior to carrageenen challenge measured after 3 hrs relative to control. In kind it is functional. In a few lines: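 Four rats per group got 100 mg/kg po, 1 h before subplantar injection of 1% Type IV lambda carrageenan suspension into the right hind paw. Vehicle controls got 0.5% sodium carboxymethyl cellulose (10 mL/kg) and the positive control got ibuprofen 100 mg/kg. Paw volume was read by plethysmograph water displacement immediately and at 3 h. Edema was compared statistically with vehicle controls as percent inhibition.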
Background: In the carrageenan paw model, swelling and tenderness develop within hours.

Experiment [2] deals with Mus musculus. Description: Analgesic activity in albino mouse assessed as reduction in acetic acid-induced writhing response at 100 mg/kg, po administered 1 hr prior to acetic acid challenge relative to control. Details: scale not given: the % may be the effect or the level left. In kind it is functional. The essentials:
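Six mice per group got compound po at 100 mg/kg, 1 h before ip 0.6% acetic acid (10 mL/kg). Total writhes were counted over an observation window starting 5 min after the acetic acid injection. Aspirin at 100 mg/kg po was the positive control.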
In general terms: In writhing tests, fewer writhes than in controls are read as antinociception.

The inhibition in vivo is the relative decrease from the control value, in per cent. On to `CC(C)Cc1ccc(C(C)C(=O)O)cc1` (configuration not stated) [IBUPROFEN], for which the inhibition in vivo at 100 mg/kg in experiment [1] was determined as 70.7%.
Take `CC(=O)Oc1ccccc1C(=O)O` [ASPIRIN]: the Activity in experiment [2] came to 57.3%.

The values are drawn from ChEMBL document CHEMBL1154154, “Synthesis and pharmacological evaluation of 1,3,4-oxadiazole bearing bis(heterocycle) derivatives as anti-inflammatory and analgesic agents” (Eur J Med Chem, 2009).
